One data set concerns HUVEC. The data set is described as follows: Stimulation of innate immune response in HUVEC assessed as increase in TNFalpha-stimulated IL-8 production at 10 ug/ml preincubated for 3 hrs followed by TNFalpha stimulation measured after 12 hrs by ELISA. The data set is classed as functional, cell-based. The following applies: Homo sapiens. In outline: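 HUVECs grown in EGM-2 at 37 °C, 5% CO2. Cells preincubated ±compound for 3 h, then given 11 μL of 10 ng/mL hTNF-α (stock added to 100 μL well). Supernatants collected after a further 12 h for ELISA.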
In general terms: In an ELISA, binding on a coated surface is turned into a signal by an enzyme label.

Data set [1] in a line: Cytotoxicity against Drosophila melanogaster S2 cells assessed as reduction in cell viability at 10 ug/ml by WST8 assay. Format: cell-based. In a few lines:
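S2 cells kept at 25 °C in Schneider's medium with 10% FBS and 1% antibiotics/antimycotics. Viability read by colorimetric WST-8 conversion.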
Background: Tetrazolium assays rely on reduction of a dye to a coloured formazan, in cell work by metabolically active cells.

The subject of data set [2] is Drosophila. The experiment in a line: Stimulation of innate immune response in Drosophila third-instar larvae assessed as DAP-type peptidoglycans-mediated Dpt-LacZ activation at 10 ug/ml after 12 hrs by beta-galactosidase reporter gene assay. The data set is classed as functional, organism-based. In a few lines: (§1)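 Opened third-instar Dpt-lacZ larvae cultured whole in Schneider's medium with 20% FBS and 1% antibiotics/antimycotics, 25 °C, six larvae per condition as replicates. Compound added from DMSO together with 100 ng/mL E. coli peptidoglycan for 12 h. Each larva sonicated in phosphate buffer (60 mM Na2HPO4, 40 mM NaH2PO4, 10 mM KCl, 1 mM MgCl2) and spun 10000g, 4 °C, 10 min. Supernatant β-galactosidase normalized to total protein.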
In general terms: A reporter such as luciferase makes a cellular process visible.

For data set [3], the system named is Drosophila. The data set is described as follows: Stimulation of innate immune response in Drosophila third-instar larvae assessed as DAP-type peptidoglycans-mediated Dpt-LacZ activation at 1 to 10 ug/ml after 12 hrs by beta-galactosidase reporter gene assay. The data set is classed as functional, organism-based. In outline: as §1
In data set [4] the test system is Drosophila. The data set is described as follows: Stimulation of innate immune response in Drosophila third-instar larvae assessed as DAP-type peptidoglycans-mediated Dpt-LacZ activation at 10 ug/ml after 12 hrs by beta-galactosidase reporter gene assay relative to control. Format: functional. In outline:
as §1

Active and inactive are the calls of the source. The rule behind the calls is not given here.

For the compound `COC(=O)CCCc1cc(=O)c2c(OC)cc(C)c(-c3c(C)cc(OC)c4c(=O)cc(CCCC(=O)OC)oc34)c2o1`, the result in the data set on HUVEC and with Drosophila [2] was Active. Moreover, in data set [1], the Activity result is on record as “Non-Toxic”.
For `COC(=O)[C@]1([C@@H]2CCC(=O)O2)CC(=O)c2c(O)cc(C)c(-c3c(C)cc(O)c4c3O[C@@](C(=O)OC)([C@@H]3CCC(=O)O3)CC4=O)c2O1`, the Activity entry in the data set on Drosophila [3] was “Dose-dependent effect”. Further, in the data set on HUVEC, the result was Active. In addition, the “fold change (FC)” value with Drosophila [4] is given as over 3.
For `COc1cc(C)c(-c2c(C)cc(OC)c3c(=O)cc(CCCCO)oc23)c2oc(CCCCO)cc(=O)c12`, the outcome with Drosophila [3] was inactive.
As for `COc1cc(C)c(-c2c(C)cc(OC)c3c(=O)cc(CCCCOC(C)=O)oc23)c2oc(CCCCOC(C)=O)cc(=O)c12`, the Activity result in data set [1] is given as “Non-Toxic”. Further, the result in the data set with Drosophila [2] was Active.
For the compound `COc1ccc(-c2cc(=O)c3c(OC)cc(C)c(-c4c(C)cc(OC)c5c(=O)cc(-c6ccc(OC)cc6)oc45)c3o2)cc1`, the outcome in the data set with HUVEC and with Drosophila [2] was Active. Also, the Activity result in data set [1] is recorded as “Non-Toxic”.

The record behind these values is ChEMBL document CHEMBL4428030, “Design and Synthesis of Structure-Simplified Derivatives of Gonytolide for the Promotion of Innate Immune Responses” (J Nat Prod, 2016).
